Results taken from ChEMBL document CHEMBL4689842, “EUbOPEN Chemogenomics Library wave 1” (2021).

Test system: Fibroblast
Assay: Multiplex assay against human fibroblast
Type: toxicity, cell-based
Summary of the method: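 Live cells were stained at seeding with Hoechst33342, BioTracker Green Microtubule Cytoskeleton Dye, MitoTracker Red and Annexin V Alexa Fluor 680, then imaged on a CQ1 microscope at 37°C and 5% CO2 after compound addition. CellPathfinder machine-learning gating split cells into Hoechst high-intensity objects or normal cells. Normal cells were split into healthy, pyknosed or fragmented nuclei, and pyknosed cells into mitotic or apoptotic. Tubulin, mitochondrial-mass and membrane-permeability phenotypes are per cents of healthy-nucleus cells.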

[1] = 12 h, 1 µM, compound concentration 1 uM, replicate 1
[2] = 12 h, 1 µM, compound concentration 1 uM, replicate 2
[3] = 12 h, 10 µM, compound concentration 10 uM, replicate 1
[4] = 12 h, 10 µM, compound concentration 10 uM, replicate 2
[5] = 24 h, 1 µM, compound concentration 1 uM, replicate 1
[6] = 24 h, 1 µM, compound concentration 1 uM, replicate 2
[7] = 24 h, 10 µM, compound concentration 10 uM, replicate 1
[8] = 24 h, 10 µM, compound concentration 10 uM, replicate 2
[9] = 48 h, 1 µM, compound concentration 1 uM, replicate 1
[10] = 48 h, 1 µM, compound concentration 1 uM, replicate 2
[11] = 48 h, 10 µM, compound concentration 10 uM, replicate 1
[12] = 48 h, 10 µM, compound concentration 10 uM, replicate 2

SMILES: CN(C)C(=O)C(CCN1CCC(O)(c2ccc(Cl)cc2)CC1)(c1ccccc1)c1ccccc1.Cl [LOPERAMIDE HYDROCHLORIDE]
- Population Apoptotic (%) [1]: 54%
- Population Fragmented Nuclei (%) [1]: 26%
- Population Healthy Nuclei (%) [1]: 42%
- Population Hoechst High Intensity Objects (%) [1]: 12%
- Population Membrane Permeable-Phenotype (%) [1]: 19%
- Population Mitochondria Different-Phenotype (%) [1]: 19%
- Population Mitotic Cells (%) [1]: 45%
- Population Normal (%) [1]: 87%
- Population Pyknosed Nuclei (%) [1]: 31%
- Population Tubulin-Different-Phenotype (%) [1]: 54%
- Total Cell Count [1]: 155
- Population Apoptotic (%) [2]: 25%
- Population Fragmented Nuclei (%) [2]: 5%
- Population Healthy Nuclei (%) [2]: 88%
- Population Hoechst High Intensity Objects (%) [2]: 7%
- Population Membrane Permeable-Phenotype (%) [2]: 11%
- Population Mitochondria Different-Phenotype (%) [2]: 90%
- Population Mitotic Cells (%) [2]: 75%
- Population Normal (%) [2]: 92%
- Population Pyknosed Nuclei (%) [2]: 6%
- Population Tubulin-Different-Phenotype (%) [2]: 65%
- Total Cell Count [2]: 55
- Population Apoptotic (%) [3]: 64%
- Population Fragmented Nuclei (%) [3]: 23%
- Population Healthy Nuclei (%) [3]: 29%
- Population Hoechst High Intensity Objects (%) [3]: 12%
- Population Membrane Permeable-Phenotype (%) [3]: 0%
- Population Mitochondria Different-Phenotype (%) [3]: 87%
- Population Mitotic Cells (%) [3]: 35%
- Population Normal (%) [3]: 87%
- Population Pyknosed Nuclei (%) [3]: 46%
- Population Tubulin-Different-Phenotype (%) [3]: 92%
- Total Cell Count [3]: 158
- Population Apoptotic (%) [4]: 82%
- Population Fragmented Nuclei (%) [4]: 8%
- Population Healthy Nuclei (%) [4]: 48%
- Population Hoechst High Intensity Objects (%) [4]: 6%
- Population Membrane Permeable-Phenotype (%) [4]: 94%
- Population Mitochondria Different-Phenotype (%) [4]: 100%
- Population Mitotic Cells (%) [4]: 17%
- Population Normal (%) [4]: 93%
- Population Pyknosed Nuclei (%) [4]: 43%
- Population Tubulin-Different-Phenotype (%) [4]: 100%
- Total Cell Count [4]: 64
- Population Apoptotic (%) [5]: 45%
- Population Fragmented Nuclei (%) [5]: 22%
- Population Healthy Nuclei (%) [5]: 52%
- Population Hoechst High Intensity Objects (%) [5]: 12%
- Population Membrane Permeable-Phenotype (%) [5]: 19%
- Population Mitochondria Different-Phenotype (%) [5]: 20%
- Population Mitotic Cells (%) [5]: 54%
- Population Normal (%) [5]: 87%
- Population Pyknosed Nuclei (%) [5]: 25%
- Population Tubulin-Different-Phenotype (%) [5]: 55%
- Total Cell Count [5]: 157
- Population Apoptotic (%) [6]: 53%
- Population Fragmented Nuclei (%) [6]: 5%
- Population Healthy Nuclei (%) [6]: 71%
- Population Hoechst High Intensity Objects (%) [6]: 4%
- Population Membrane Permeable-Phenotype (%) [6]: 16%
- Population Mitochondria Different-Phenotype (%) [6]: 89%
- Population Mitotic Cells (%) [6]: 46%
- Population Normal (%) [6]: 95%
- Population Pyknosed Nuclei (%) [6]: 22%
- Population Tubulin-Different-Phenotype (%) [6]: 62%
- Total Cell Count [6]: 68
- Population Apoptotic (%) [7]: 82%
- Population Fragmented Nuclei (%) [7]: 26%
- Population Healthy Nuclei (%) [7]: 33%
- Population Hoechst High Intensity Objects (%) [7]: 24%
- Population Membrane Permeable-Phenotype (%) [7]: 7%
- Population Mitochondria Different-Phenotype (%) [7]: 77%
- Population Mitotic Cells (%) [7]: 17%
- Population Normal (%) [7]: 75%
- Population Pyknosed Nuclei (%) [7]: 39%
- Population Tubulin-Different-Phenotype (%) [7]: 92%
- Total Cell Count [7]: 156
- Population Apoptotic (%) [8]: 98%
- Population Fragmented Nuclei (%) [8]: 10%
- Population Healthy Nuclei (%) [8]: 26%
- Population Hoechst High Intensity Objects (%) [8]: 10%
- Population Membrane Permeable-Phenotype (%) [8]: 86%
- Population Mitochondria Different-Phenotype (%) [8]: 95%
- Population Mitotic Cells (%) [8]: 1%
- Population Normal (%) [8]: 89%
- Population Pyknosed Nuclei (%) [8]: 62%
- Population Tubulin-Different-Phenotype (%) [8]: 95%
- Total Cell Count [8]: 70
- Population Apoptotic (%) [9]: 67%
- Population Fragmented Nuclei (%) [9]: 29%
- Population Healthy Nuclei (%) [9]: 46%
- Population Hoechst High Intensity Objects (%) [9]: 14%
- Population Membrane Permeable-Phenotype (%) [9]: 8%
- Population Mitochondria Different-Phenotype (%) [9]: 9%
- Population Mitotic Cells (%) [9]: 32%
- Population Normal (%) [9]: 85%
- Population Pyknosed Nuclei (%) [9]: 23%
- Population Tubulin-Different-Phenotype (%) [9]: 56%
- Total Cell Count [9]: 155
- Population Apoptotic (%) [10]: 75%
- Population Fragmented Nuclei (%) [10]: 34%
- Population Healthy Nuclei (%) [10]: 62%
- Population Hoechst High Intensity Objects (%) [10]: 12%
- Population Membrane Permeable-Phenotype (%) [10]: 12%
- Population Mitochondria Different-Phenotype (%) [10]: 8%
- Population Mitotic Cells (%) [10]: 25%
- Population Normal (%) [10]: 87%
- Population Pyknosed Nuclei (%) [10]: 3%
- Population Tubulin-Different-Phenotype (%) [10]: 70%
- Total Cell Count [10]: 137
- Population Apoptotic (%) [11]: 86%
- Population Fragmented Nuclei (%) [11]: 36%
- Population Healthy Nuclei (%) [11]: 38%
- Population Hoechst High Intensity Objects (%) [11]: 36%
- Population Membrane Permeable-Phenotype (%) [11]: 2%
- Population Mitochondria Different-Phenotype (%) [11]: 70%
- Population Mitotic Cells (%) [11]: 13%
- Population Normal (%) [11]: 63%
- Population Pyknosed Nuclei (%) [11]: 25%
- Population Tubulin-Different-Phenotype (%) [11]: 70%
- Total Cell Count [11]: 139
- Population Apoptotic (%) [12]: 90%
- Population Fragmented Nuclei (%) [12]: 37%
- Population Healthy Nuclei (%) [12]: 52%
- Population Hoechst High Intensity Objects (%) [12]: 45%
- Population Membrane Permeable-Phenotype (%) [12]: 0%
- Population Mitochondria Different-Phenotype (%) [12]: 85%
- Population Mitotic Cells (%) [12]: 9%
- Population Normal (%) [12]: 54%
- Population Pyknosed Nuclei (%) [12]: 9%
- Population Tubulin-Different-Phenotype (%) [12]: 88%
- Total Cell Count [12]: 214
